# Published values of several laboratories.
# Target: Mitogen-activated protein kinase kinase kinase 13 (MAP3K13, Homo sapiens, UniProt O43283)
# Residues used in one study (O43283 1-966): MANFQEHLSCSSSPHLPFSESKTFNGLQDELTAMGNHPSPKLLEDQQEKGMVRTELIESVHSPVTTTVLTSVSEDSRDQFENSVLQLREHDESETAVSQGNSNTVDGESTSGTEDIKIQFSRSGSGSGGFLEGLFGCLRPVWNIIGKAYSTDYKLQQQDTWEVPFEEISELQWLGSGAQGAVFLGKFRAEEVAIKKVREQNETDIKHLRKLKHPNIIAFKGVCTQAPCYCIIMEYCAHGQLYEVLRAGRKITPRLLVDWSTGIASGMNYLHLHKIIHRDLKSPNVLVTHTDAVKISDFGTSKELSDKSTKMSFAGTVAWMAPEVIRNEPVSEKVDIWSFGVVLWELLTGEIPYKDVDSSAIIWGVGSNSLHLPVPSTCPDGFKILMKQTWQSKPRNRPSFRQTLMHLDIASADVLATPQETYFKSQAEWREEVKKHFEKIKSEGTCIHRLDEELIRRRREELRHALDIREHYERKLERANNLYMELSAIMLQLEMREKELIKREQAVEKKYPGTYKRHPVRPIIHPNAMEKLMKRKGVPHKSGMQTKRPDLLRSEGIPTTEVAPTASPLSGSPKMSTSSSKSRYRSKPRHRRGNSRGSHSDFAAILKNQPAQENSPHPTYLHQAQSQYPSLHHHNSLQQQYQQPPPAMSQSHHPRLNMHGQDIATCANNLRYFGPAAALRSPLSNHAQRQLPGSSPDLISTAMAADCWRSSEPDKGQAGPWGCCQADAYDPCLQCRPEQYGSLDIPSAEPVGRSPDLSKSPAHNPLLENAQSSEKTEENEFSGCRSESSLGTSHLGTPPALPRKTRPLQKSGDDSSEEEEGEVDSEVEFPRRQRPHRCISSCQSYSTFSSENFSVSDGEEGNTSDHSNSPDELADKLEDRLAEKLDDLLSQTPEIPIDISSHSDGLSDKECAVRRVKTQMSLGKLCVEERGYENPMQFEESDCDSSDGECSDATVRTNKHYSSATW
SMILES,assay,setting,remaining binding [%]
CO[C@@H](C)c1c(Nc2ccc([C@H](N(C)C(=O)C3CCS(=O)(=O)CC3)C(F)(F)F)cc2)cnc2cc(Cl)nn12,"cell-free assay, competition with immobilised ligand",1 µM,78
F[C@@H]1CCN(c2nccc(-c3cnn4ncccc34)n2)C1,binding,1 µM,100
O=C(c1ccc(Nc2ncc(Cl)c(-c3ccc(Cl)s3)n2)cc1)N1CCC(N2CCCC2)CC1,"binding, competition with immobilised ligand",1 µM,48
O=C(NCCCC1CCCCC1)c1ccc(CNC(=O)c2cnn(-c3ccccc3)c2C(F)(F)F)cc1,"cell-free assay, competition with immobilised ligand",0.1 µM,100
CNC(=O)[C@@H]1CC[C@@H](n2c(-c3ccc4cnccc4c3)nc3ccc(C(=O)NCc4cccc(C(N)=O)c4)cc32)C1,"binding, competition with immobilised ligand",1 µM,100
COc1ccnn2ncc(-c3ccnc(N(C)C)n3)c12,binding,1 µM,21
COCCOc1nc(-c2ccc(Cl)nc2)nc2c1CN(C(=O)c1ncn3ccccc13)CC2,"cell-free assay, competition with immobilised ligand",0.1 µM,87
O=C(NCC1CCOCC1)c1n[nH]cc1NC(=O)c1c(F)cccc1F,"binding, competition with immobilised ligand",1 µM,84
CC(=O)C1=C(C)N(c2cccc(C(F)(F)F)c2)C(=O)N[C@@H]1c1ccc(C#N)nc1,"cell-free assay, competition with immobilised ligand",1 µM,92.4
COc1cnc(Nc2cccc(S(N)(=O)=O)c2)nc1N1CCN(c2ccccc2)CC1,"binding, competition with immobilised ligand",1 µM,96
C[C@H]1CCN(c2nccc(-c3cnn4ncccc34)n2)C1,binding,1 µM,62
FC(F)(F)Oc1cccc(-c2cnc3ccc(-c4ccncc4)nn23)c1,"cell-free assay, competition with immobilised ligand",5 µM,83
COc1cc(-c2cn(C3CCc4c(F)cccc4N(CC(F)(F)F)C3=O)nn2)ccc1-n1cnc(C)c1 (centres unmarked),"cell-free assay, competition with immobilised ligand",1 µM,75
c1cncc(-c2cccc(Nc3nccc(NC4CCCCC4)n3)c2)c1,"binding, competition with immobilised ligand",10 µM,83
N[C@@H]1CCN(c2nccc(-c3cnn4ncccc34)n2)C1,binding,1 µM,100
COc1ccc2c(c1)O[C@H](c1ccc(OC)c(OC)c1)C[C@@H]2NC(=O)C1(c2ccc3c(c2)OC(F)(F)O3)CC1,"cell-free assay, competition with immobilised ligand",1 µM,91
CN(C)c1nccc(-c2cnc3ncccn23)n1,binding,1 µM,76
Cc1cnc(Nc2ccc(C(=O)N3CCC(N4CCCC4)CC3)cc2)nc1-c1cc2ccccc2s1,"binding, competition with immobilised ligand",1 µM,25
CC1CCCN1c1nccc(-c2cnn3ncccc23)n1 (centres unmarked),binding,1 µM,100
O=C(NCCCN1CCOCC1)c1ccc(Nc2ncc(Cl)c(-c3ccc(Cl)s3)n2)cc1,"binding, competition with immobilised ligand",1 µM,92
